Assays:
[1] = molecular target: T1, Ectonucleoside triphosphate diphosphohydrolase 3 (Homo sapiens) (UniProt O75355); experiment: Inhibition of human NTPDase 3 expressed in COS7 cells at 1mM; type: cell-based; settings: COS-7
T1 sequence (whole entry): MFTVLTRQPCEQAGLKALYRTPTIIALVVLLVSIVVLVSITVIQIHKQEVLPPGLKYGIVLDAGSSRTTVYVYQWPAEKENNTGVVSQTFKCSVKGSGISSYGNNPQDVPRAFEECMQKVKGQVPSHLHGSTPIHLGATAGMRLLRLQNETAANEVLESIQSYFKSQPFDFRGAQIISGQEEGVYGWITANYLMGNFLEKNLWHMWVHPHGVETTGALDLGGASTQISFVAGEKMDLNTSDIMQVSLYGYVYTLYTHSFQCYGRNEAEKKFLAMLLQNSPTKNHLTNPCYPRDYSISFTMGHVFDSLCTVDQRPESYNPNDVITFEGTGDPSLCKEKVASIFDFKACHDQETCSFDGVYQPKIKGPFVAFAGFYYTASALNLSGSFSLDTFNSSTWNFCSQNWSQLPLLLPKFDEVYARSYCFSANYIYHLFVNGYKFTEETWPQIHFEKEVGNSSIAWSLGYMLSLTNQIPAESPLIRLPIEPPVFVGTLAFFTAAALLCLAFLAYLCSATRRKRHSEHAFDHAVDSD
In short: (§1)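 NTPDase2 membranes come from stably transfected HEK 293 cells; NTPDase3 and NTPDase8 are transiently expressed in COS-7 cells as crude protein extracts. Buffer is 140 mM NaCl, 5 mM KCl, 1 mM MgCl2, 2 mM CaCl2, 10 mM HEPES pH 7.4, with 400 μM ATP, 37 °C, 10 min, stopped at 99 °C. Products are read by capillary electrophoresis (UV 210 nm, UMP internal standard).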

P2Y purinoceptor 2 [2] = molecular target: T2, P2Y purinoceptor 2 (Homo sapiens, UniProt P41231); experiment: Antagonist activity at human P2Y2 receptor expressed in human 1321N1 cells assessed as inhibition of UTP-induced intracellular calcium mobilization at 100 uM by FLUOstar plate reader; type: functional, cell-based
In short: (§2)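 Human 1321N1 astrocytoma cells express human P2Y2 or P2Y4, or rat P2Y6. Cells are loaded with Fura-2 AM and preincubated with compound at 100 μM. Inhibition of agonist-induced intracellular calcium release is read as Fura-2 fluorescence. The agonist is UTP for P2Y2 and P2Y4, and UDP for P2Y6.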

[3] = molecular target: T3, Ectonucleoside triphosphate diphosphohydrolase 8 (Homo sapiens, UniProt Q5MY95); experiment: Inhibition of human NTPDase 8 expressed in COS7 cells; type: cell-based, COS-7; in short: as §1
T3 sequence (Q5MY95 whole entry): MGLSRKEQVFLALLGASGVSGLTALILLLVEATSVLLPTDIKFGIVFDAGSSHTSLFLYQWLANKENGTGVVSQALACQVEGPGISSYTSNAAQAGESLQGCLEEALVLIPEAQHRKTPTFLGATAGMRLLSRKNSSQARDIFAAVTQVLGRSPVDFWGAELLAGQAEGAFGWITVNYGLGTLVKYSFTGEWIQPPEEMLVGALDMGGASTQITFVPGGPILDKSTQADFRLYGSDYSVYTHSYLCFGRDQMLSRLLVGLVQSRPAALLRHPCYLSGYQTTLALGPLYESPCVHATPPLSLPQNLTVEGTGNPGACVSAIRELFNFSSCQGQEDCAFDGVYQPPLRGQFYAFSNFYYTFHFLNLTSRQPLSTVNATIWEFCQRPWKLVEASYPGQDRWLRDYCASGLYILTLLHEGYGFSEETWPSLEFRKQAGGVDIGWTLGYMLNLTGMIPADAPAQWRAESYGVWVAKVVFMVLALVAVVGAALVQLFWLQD

[4] = molecular target: T4, Ectonucleoside triphosphate diphosphohydrolase 8 (Homo sapiens) (UniProt Q5MY95); experiment: Inhibition of human NTPDase 8 expressed in COS7 cells at 1mM; type: cell-based; settings: COS-7
T4 sequence (whole entry): T3 sequence (Q5MY95 whole entry)
In short: (§3)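 Transiently transfected COS-7 cell protein extract expressing human enzyme. 1 mM test compound with 400 μM ATP in HEPES 10 mM pH 7.4 buffer (NaCl, KCl, 1 mM MgCl2, 2 mM CaCl2), 37 °C for 10 min. Stopped at 99 °C for 5 min. Products measured by capillary electrophoresis, UV 210 nm, with UMP internal standard. Triplicates in two experiments; empty-pcDNA3 membrane control.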

[5] = molecular target: T5, Ectonucleoside triphosphate diphosphohydrolase 2 (Homo sapiens) (UniProt Q9Y5L3); experiment: Inhibition of human NTPDase 2 expressed in HEK293 cells at 1mM; type: cell-based
T5 sequence (whole entry): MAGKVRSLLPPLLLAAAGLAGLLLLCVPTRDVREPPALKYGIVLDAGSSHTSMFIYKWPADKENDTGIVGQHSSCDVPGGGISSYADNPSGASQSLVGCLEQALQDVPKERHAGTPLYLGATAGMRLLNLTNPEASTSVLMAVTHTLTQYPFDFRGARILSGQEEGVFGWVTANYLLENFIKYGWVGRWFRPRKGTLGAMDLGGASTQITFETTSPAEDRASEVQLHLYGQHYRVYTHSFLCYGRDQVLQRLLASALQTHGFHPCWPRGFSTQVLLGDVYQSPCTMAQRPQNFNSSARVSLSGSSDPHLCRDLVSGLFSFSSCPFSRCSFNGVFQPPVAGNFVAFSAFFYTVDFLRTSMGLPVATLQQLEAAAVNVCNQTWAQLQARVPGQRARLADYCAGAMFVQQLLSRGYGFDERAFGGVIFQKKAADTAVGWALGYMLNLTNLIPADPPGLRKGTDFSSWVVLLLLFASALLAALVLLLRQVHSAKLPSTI
In short: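 Membranes from HEK 293 cells stably expressing human NTPDase2 (geneticin selection), prepared by differential and sucrose-gradient centrifugation. 1 mM test compound with 400 μM ATP in 10 mM HEPES pH 7.4 saline (1 mM MgCl2, 2 mM CaCl2), 37 °C for 10 min. Heat-stopped at 99 °C. Nucleotides separated by capillary electrophoresis, UV 210 nm, UMP internal standard. Triplicates, two experiments.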

[6] = molecular target: T6, Ectonucleoside triphosphate diphosphohydrolase 1 (Homo sapiens) (UniProt P49961); experiment: Inhibition of human NTPDase 1 expressed in COS7 cells at 1mM; type: cell-based; settings: COS-7; in short: as §3
T6 sequence (whole entry): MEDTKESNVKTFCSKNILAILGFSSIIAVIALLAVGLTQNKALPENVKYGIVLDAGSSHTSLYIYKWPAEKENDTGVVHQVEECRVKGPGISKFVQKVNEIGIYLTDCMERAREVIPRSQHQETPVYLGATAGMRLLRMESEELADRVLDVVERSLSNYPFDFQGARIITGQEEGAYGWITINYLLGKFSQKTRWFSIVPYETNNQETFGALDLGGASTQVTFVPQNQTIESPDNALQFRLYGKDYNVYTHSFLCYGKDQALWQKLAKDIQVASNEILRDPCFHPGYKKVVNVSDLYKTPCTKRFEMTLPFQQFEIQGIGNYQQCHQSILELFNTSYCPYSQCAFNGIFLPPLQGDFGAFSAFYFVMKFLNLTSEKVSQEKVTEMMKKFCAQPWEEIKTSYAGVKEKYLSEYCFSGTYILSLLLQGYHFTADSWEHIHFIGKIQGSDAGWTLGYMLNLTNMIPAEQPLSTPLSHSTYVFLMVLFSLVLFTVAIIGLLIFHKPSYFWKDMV

P2Y purinoceptor 4 [7] = molecular target: T7, P2Y purinoceptor 4 (Homo sapiens, UniProt P51582); experiment: Antagonist activity at human P2Y4 receptor expressed in human 1321N1 cells assessed as inhibition of UTP-induced receptor activation at 100 uM relative to UTP; type: functional, cell-based; parameters: scale not given: the % may be the effect or the level left; in short: as §2
[8] = Chemical stability in 0.001 N aqueous sodium hydroxide at pH 11 by LC-MS analysis; type: physicochemical; settings: buffer
In short: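 Compound from a 2 mM aqueous stock (20 mM NH4OAc) is diluted 10 μL into 990 μL of 0.001 N NaOH (pH 11). It is incubated 2 or 24 h at 37 °C and analysed by C18 LC–ESI-MS, with detection limit about 0.1 μg/mL.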

P2Y purinoceptor 4 [9] = molecular target: T7, P2Y purinoceptor 4; experiment: Antagonist activity at human P2Y4 receptor expressed in human 1321N1 cells assessed as inhibition of UTP-induced intracellular calcium mobilization at 100 uM by FLUOstar plate reader; type: functional, cell-based; in short: as §2
[10] = molecular target: P2Y purinoceptor 6 (Rattus norvegicus) (UniProt Q63371); experiment: Antagonist activity at rat P2Y6 receptor expressed in human 1321N1 cells assessed as inhibition of UDP-induced intracellular calcium mobilization at 100 uM by NOVOstar plate reader; type: functional, cell-based; in short: as §2
P2Y purinoceptor 2 [11] = molecular target: T2, P2Y purinoceptor 2; experiment: Antagonist activity at human P2Y2 receptor expressed in human 1321N1 cells assessed as inhibition of UTP and ATP-induced receptor activation at 100 uM relative to UTP; type: functional, cell-based; parameters: scale not given: the % may be the effect or the level left; in short: as §2
[12] = molecular target: P2Y purinoceptor 6 (Rattus norvegicus) (UniProt Q63371); experiment: Antagonist activity at rat P2Y6 receptor expressed in human 1321N1 cells assessed as inhibition of UDP-induced receptor activation at 100 uM relative to UDP; type: functional, cell-based; parameters: scale not given: the % may be the effect or the level left; in short: as §2
[13] = Stability in simulated artificial gastric juice after 24 hrs by LC-MS analysis; type: physicochemical; settings: simulated gi fluid
[14] = Metabolic stability in rat liver microsomes after 24 hrs by LC-MS analysis; type: ADME, Microsome; settings: read-out: Stability
[15] = molecular target: T8, Ectonucleoside triphosphate diphosphohydrolase 2 (Homo sapiens, UniProt Q9Y5L3); experiment: Inhibition of human NTPDase 2 expressed in HEK293 cells assessed as residual activity by capillary electrophoresis; type: cell-based; in short: as §1
T8 sequence (Q9Y5L3 whole entry): T5 sequence (whole entry)

T7 sequence (P51582 whole entry): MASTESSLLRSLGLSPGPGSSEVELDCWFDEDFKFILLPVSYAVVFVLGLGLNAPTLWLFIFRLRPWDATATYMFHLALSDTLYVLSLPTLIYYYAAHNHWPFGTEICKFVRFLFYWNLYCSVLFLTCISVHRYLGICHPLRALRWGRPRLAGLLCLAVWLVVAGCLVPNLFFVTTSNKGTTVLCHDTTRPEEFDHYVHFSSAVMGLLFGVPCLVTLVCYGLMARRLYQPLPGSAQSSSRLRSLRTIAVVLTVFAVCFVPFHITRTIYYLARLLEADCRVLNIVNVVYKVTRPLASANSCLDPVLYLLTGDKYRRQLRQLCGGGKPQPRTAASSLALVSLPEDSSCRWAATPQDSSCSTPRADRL
T2 sequence (P41231 whole entry): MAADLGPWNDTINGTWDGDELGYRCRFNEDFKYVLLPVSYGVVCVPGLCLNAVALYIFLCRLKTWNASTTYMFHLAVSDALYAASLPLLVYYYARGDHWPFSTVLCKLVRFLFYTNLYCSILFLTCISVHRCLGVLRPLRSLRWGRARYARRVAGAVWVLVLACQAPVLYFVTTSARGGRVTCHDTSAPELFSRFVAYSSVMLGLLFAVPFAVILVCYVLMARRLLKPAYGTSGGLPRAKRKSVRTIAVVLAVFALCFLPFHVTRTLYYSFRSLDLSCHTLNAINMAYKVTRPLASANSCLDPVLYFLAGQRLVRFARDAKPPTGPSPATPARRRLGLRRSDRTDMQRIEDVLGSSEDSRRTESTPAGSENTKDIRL
Sequence of P2Y purinoceptor 6 (Rattus norvegicus) (Q63371 whole entry): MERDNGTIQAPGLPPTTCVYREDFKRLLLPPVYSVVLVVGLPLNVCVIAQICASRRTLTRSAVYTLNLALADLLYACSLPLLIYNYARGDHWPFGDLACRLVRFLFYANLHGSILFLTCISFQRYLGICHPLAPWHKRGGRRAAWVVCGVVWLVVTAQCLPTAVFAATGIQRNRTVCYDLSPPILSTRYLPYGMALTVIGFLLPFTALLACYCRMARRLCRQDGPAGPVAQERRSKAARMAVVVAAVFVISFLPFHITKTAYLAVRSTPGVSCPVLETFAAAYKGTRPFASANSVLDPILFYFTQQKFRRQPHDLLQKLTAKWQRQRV

inhibition [5]	inhibition [6]	SMILES	inhibition [1]	inhibition (P2Y purinoceptor 2 [2])	Ki [3]	inhibition [4]	Activity (P2Y purinoceptor 4 [7])	Activity [8]	inhibition (P2Y purinoceptor 4 [9])	inhibition [10]	Activity (P2Y purinoceptor 2 [11])	Activity [12]	Activity [13]	remaining at 24 h [14]	Stability [8]	IC50 [15]	Stability [13]
		CCOP(=O)(Cc1ccc(NC(=O)CCCNC(=O)[C@H]2O[C@@H](n3cnc4c(N)ncnc43)[C@H](O)[C@@H]2O)cc1)OCC	0%	37%	255 µM												
0%	0%	CCOP(=O)(CNC(=O)CCCNC(=O)[C@H]1O[C@@H](n2cnc3c(N)ncnc32)[C@H](O)[C@@H]1O)OCC	0%	32%		0%											
		CCOP(=O)(Cc1ccc(NC(=O)CCNC(=O)[C@H]2O[C@@H](n3ccc(=O)[nH]c3=O)[C@H](O)[C@@H]2O)cc1)OCC	40%	10%		0%	-6%	Active	14%	7%	14%	-5%	Active	> 95%			
0%	0%	CCOP(=O)(CNC(=O)CNC(=O)[C@H]1O[C@@H](n2cnc3c(N)ncnc32)[C@H](O)[C@@H]1O)OCC	25%	61%		0%	-2%				33%	6%					
		CCOP(=O)(Cc1ccc(NC(=O)CCNC(=O)[C@H]2O[C@@H](n3cnc4c(N)ncnc43)[C@H](O)[C@@H]2O)cc1)OCC	0%	46%		0%	11%			15%	16%	-7%					
	0%	CCOP(=O)(CNC(=O)CCNC(=O)[C@H]1O[C@@H](n2ccc(=O)[nH]c2=O)[C@H](O)[C@@H]1O)OCC	0%	43%		0%	11%		6%	-3%	13%	-16%					

SMILES	inhibition [5]	inhibition [6]	inhibition [1]	inhibition (P2Y purinoceptor 2 [2])	Ki [3]	inhibition [4]	Activity (P2Y purinoceptor 4 [7])	Activity [8]	inhibition (P2Y purinoceptor 4 [9])	inhibition [10]	Activity (P2Y purinoceptor 2 [11])	Activity [12]	Activity [13]	remaining at 24 h [14]	Stability [8]	IC50 [15]	Stability [13]
CCOP(=O)(Cc1ccc(NC(=O)CNC(=O)[C@H]2O[C@@H](n3ccc(=O)[nH]c3=O)[C@H](O)[C@@H]2O)cc1)OCC		50%	0%	22%		0%	-42%		4%	-10%	-21%	-7%		> 95%	Stable	42 µM	Stable
